# Source: PubChem (several laboratories)
# S1P4 ag: S1P4 receptor agonists, primary screen, cell-based; Sphingosine 1-phosphate receptor 4 (Homo sapiens), O95977; S1P4-expressing cell line, agonist reporter assay; activation, % at 4.98 µM; 220,000 tested, 0.35% active; AID 1509, 2009; in the data active means activation above about 11%;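 further: 0% = DMSO vehicle and 100% = reference agonist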
# HMGR II inh: inhibitors of E. faecalis class II HMGR, primary screen, biochemical, Enterococcus faecalis; HMG-CoA reductase (Enterococcus faecalis, mvaE); purified E. faecalis HMGR, NADPH absorbance 340 nm kinetic; 190,000 tested, 0.41% active; inhibition, % at 10 µM;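 active means inhibition above a set limit, the median over all tested compounds plus 3 SD, cut at about 9.5% in these data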;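 further: enzyme runs in reverse so mevalonate oxidation gives rising NADPH absorbance; 0% = complete reaction with DMSO and 100% = background rate lacking mevalonate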
# S1P4 antag: S1P4 receptor antagonists, primary screen, cell-based; Sphingosine 1-phosphate receptor 4 (Homo sapiens), O95977; S1P4-expressing cells, antagonist mode, reporter read-out; inhibition, % at 4.98 µM; 220,000 tested, 0.26% active; AID 1510, 2009; in the data active means inhibition above about 29%;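 further: 0% = wells stimulated with agonist and 100% = vehicle wells without agonist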
# S1P3 antag: S1P3 receptor antagonists, primary screen, cell-based | Sphingosine 1-phosphate receptor 3 (Homo sapiens), Q99500 | CHO S1P3 NFAT-BLA reporter, FRET fluorescence, antagonist mode | inhibition, % at 4.98 µM | 170,000 tested, 0.27% active | AID 485, 2006;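 active means inhibition above the plate cutoff, the mean inhibition of test wells on that plate plus 3 SD, cut at about 28% in these data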;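 further: cells challenged with S1P at its EC80 of 0.8 µM; blue over green emission ratio from cleaved BLA substrate after 4 h stimulation; 0% = S1P-stimulated wells and 100% = unstimulated DMSO-only wells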
# Biofilm kill mix: clotrimazole potentiators killing C. albicans biofilm, primary screen, 4-compound mixtures; C. albicans biofilm persisters + clotrimazole, fluorescence viability; primary screen in compound mixtures of four per well; AID 1242, 2008; 120,000 tested, 0.02% active; inhibition, % at 7.6 µM;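 active means inhibition above 30.3% in the primary screen of four-compound pools, then above 30% when the compound was retested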;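 further: compounds exposed to preformed 24 h biofilms for 48 h; 0% = untreated biofilm control and 100% = clotrimazole plus chlorhexidine kill blank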
#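 Test system: C. albicans biofilms. Buffer or medium: RPMI/MOPS medium, pH 7.0. Timing: 48 h compound exposure at 37 °C. Technique: Alamar Blue fluorescence. Evaluation: percent inhibition of biofilm viability.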
# Rad51 HR inh: human RAD51 strand exchange inhibitors, primary screen, biochemical, fluorescence; DNA repair protein RAD51 homolog 1 (Homo sapiens), Q06609; hRad51 DNA strand exchange, fluorescence dequenching; inhibition, % at 10 µM; 200,000 tested, 0.085% active;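 active means inhibition above 40% at the single screening dose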;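 further: 0% = DMSO control wells and 100% = blanks with heterologous ssDNA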
#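 Test system: preformed human Rad51 ssDNA filaments. Compound dosing: single dose, 10 µM final compound. Incubation: filaments 15 min 37 °C, then compound 30 min. Technique: FRET fluorescence dequenching, excitation 485 nm, emission 520 nm. Read-out basis: percent inhibition from fluorescence, normalised to plate control and blank means. Benchmarks: plate controls and plate blanks.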
# S1P4 agonist cf: S1P4 receptor agonists, retest, confirmation, cell-based, high throughput; shares compounds with S1P4 ag; S1P4 agonist cell-based reporter assay; activation, % at 4.98 µM; 740 tested, 7% active; AID 1523, 2009; in the data active means activation above about 12%;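 further: 0% = vehicle and 100% = full reference agonist response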
# S1P1 ag: S1P1 receptor agonists, human, counter-screen for S1P4 agonist project, cell-based | shares compounds with S1P4 ag | S1P1 agonist cell-based assay, activation | AID 1563, 2009 | 740 tested, 4% active | activation, % at 4.98 µM; in the data active means activation above about 21%;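 further: 0% = vehicle wells and 100% = reference agonist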
# Target sequence (P21453 whole entry, looked up): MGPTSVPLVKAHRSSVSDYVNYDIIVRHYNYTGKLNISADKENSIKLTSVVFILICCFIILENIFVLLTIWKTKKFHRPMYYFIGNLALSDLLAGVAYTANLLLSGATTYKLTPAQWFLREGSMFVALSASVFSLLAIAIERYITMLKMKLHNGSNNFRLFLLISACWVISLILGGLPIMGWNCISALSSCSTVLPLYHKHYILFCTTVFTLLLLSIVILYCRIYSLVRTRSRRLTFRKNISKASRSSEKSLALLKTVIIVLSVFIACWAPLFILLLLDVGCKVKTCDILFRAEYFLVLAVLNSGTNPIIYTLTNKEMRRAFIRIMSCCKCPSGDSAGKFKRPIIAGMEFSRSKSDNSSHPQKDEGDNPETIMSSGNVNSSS
# * marks the source's active call; other numbers are inactive results; . = no result shown. Rows were chosen to be rich in hits. Some 1.2% of all compounds tested hit in one or more screens of this group.
SMILES,S1P4 ag,HMGR II inh,S1P4 antag,S1P3 antag,Biofilm kill mix,Rad51 HR inh,S1P4 agonist cf,S1P1 ag
CCOC(=O)c1sc(N/N=C/c2cccc(C)c2)nc1C,1,-1,-16,.,.,0,.,.
O=C(/C=C/c1ccccc1Cl)c1ccc(O)cc1,1,.,-10,2,16,-9,.,.
COc1ccc(OC)c(NC(=O)c2cccnc2Sc2cc(C)ccc2C)c1,2,3,-19,9,14,-1,.,.
COc1cc(OC)cc(C(=O)N(Cc2nc(-c3cccc(C)c3)no2)C(C)C)c1,-1,-1,-8,-27,.,7,.,.
C=CCc1c(O)c(CC)cc2c(C)cc(=O)oc12,28*,.,-8,-2,27,-20,6,7
CC(C)CNS(=O)(=O)c1ccc(S(=O)(=O)N2CCC3(CC2)OCCO3)cc1,16*,0,-8,8,19,.,-1,-5
O=C(CSC(=S)N1CCSCC1)c1ccccc1,53*,-5,8,0,11,1,-2,1
CCN(C(=O)COC(=O)c1ccccc1NC(=O)c1ccco1)C1CCS(=O)(=O)C1 (stereo not drawn),0,0,0,-18,8,27,.,.
COC(=O)Cc1cc(=O)n2[nH]c(C)nc2n1,1,-5,2,-3,.,-1,.,.
CCCc1nc2sc3c(c2c(=O)n1N)CCC3,0,0,-7,.,.,.,.,.
CCC(=O)c1ccc(/C=C/c2nc3ccccc3n2C)o1,1,3,23,22,16,-5,.,.
N/C(CCS(=O)(=O)c1ccc(Cl)cc1)=N\OC(=O)c1ccc(Cl)cc1,103*,.,16,-2,23,12,-1,-4
O=C(c1ccccc1)N1CCC(c2nc3c(nnn3Cc3ccccc3Cl)c(=O)[nH]2)CC1,55*,0,-7,.,.,2,-2,-2
CCN(C(=O)COC(=O)c1cc(S(=O)(=O)N2CCOCC2)c(Cl)cc1Cl)C1CCS(=O)(=O)C1 (stereo not drawn),2,3,-2,-14,11,17,.,.
CCN(CC)S(=O)(=O)c1ccc(C(=O)NNc2nc(-c3ccccc3)c3cc(Br)ccc3n2)cc1,13*,1,-11,-1,21,-4,-2,3
Brc1ccc(-c2ccc(/C=N/Nc3nc4ccccc4[nH]3)o2)cc1,12*,-7,13,-3,4,-1,8,24*
O=C(O)CSc1cc(NS(=O)(=O)c2cccc([N+](=O)[O-])c2)c2ccccc2c1O,-2,.,13,-13,20,23,.,.
Cc1ccc(C(=O)NCCc2nnc3ccc(SCC(=O)Nc4c(C)cc(C)cc4C)nn23)cc1,13*,-4,-13,9,12,3,-1,-3
O=C(COC(=O)C1(c2ccc(Cl)cc2)CCCC1)Nc1ncc(C(F)(F)F)cc1Cl,29*,3,-1,4,21,-6,-1,0
CCOc1ccc(NC(=O)c2ccc3c(c2)N(Cc2ccc(F)cc2)C(=O)CS3=O)cc1 (stereo not drawn),2,-1,-6,0,.,-2,.,.
CCSc1nnc([C@H](Cc2ccccc2)NC(=O)OC(C)(C)C)o1,3,-5,-12,.,.,-6,.,.
N#C/C(=C\c1cccs1)C(=O)c1ccccc1Cl,36*,.,24,2,20,-2,-2,-9
O=C(N/C(=C/c1ccc(Br)cc1)C(=O)N1CCCC1)c1cccs1,13*,-1,-2,-9,17,19,-2,-1
Cc1ccsc1/C=N/n1c(C2CCCCC2)n[nH]c1=S,5,2,-10,5,10,3,.,.
COc1ccc(-c2nc(-c3ccccn3)ncc2S(C)(=O)=O)cc1,1,-3,10,-2,-6,3,.,.
SMILES,S1P4 ag,HMGR II inh,S1P4 antag,S1P3 antag,Biofilm kill mix,Rad51 HR inh,S1P4 agonist cf,S1P1 ag
CC(=O)NCCCc1nc2ccccc2n1Cc1c(F)cccc1Cl,52*,.,-10,3,-10,19,-2,-6
CCCOc1ccc(C2C(C(=O)OC)=CN(CCOC)C=C2C(=O)OC)cc1,12*,-6,-31,4,.,-3,1,10
CC1CCC(NC(=O)C(NC(=O)c2ccccc2)C(C)C)CC1 (stereo not drawn),0,0,-16,-9,7,.,.,.
O=C(Nc1ccc(Br)cc1)c1csc(-c2ccncc2)n1,19*,0,10,-8,9,-2,-2,-3
CCN(CCn1cccn1)C(=O)CC1C(=O)NCCN1Cc1ccc(F)cc1 (stereo not drawn),-4,-1,0,-26,19,0,.,.
COc1ccc(C(=O)C(CCCCC(CN(C)C)C(=O)c2ccc(OC)cc2)CN(C)C)cc1 (stereo not drawn),-4,-1,-1,.,.,.,.,.
O=C(COC(=O)c1cnccn1)c1ccccc1,0,-6,-6,.,.,.,.,.
CC(C)CC1(C(=O)NCCc2c[nH]c3ccccc23)C=CCN1C(=O)c1ccccc1 (stereo not drawn),1,4,1,-11,23,1,.,.
CN1CN(C)C(c2ccncc2)=C1c1ccncc1,1,.,-13,-4,21,6,.,.
C=CCn1c(SCC(=O)Nc2nnc(CC)s2)nnc1-c1ccco1,29*,-1,-15,-9,.,-4,-1,1
CC(Nc1cccnc1)=C(C#N)C#N,12*,-4,-8,-4,7,17,-3,15
CCCCn1c(SCC(=O)Nc2cccc(OC)c2)nc2ccc(N3CCOCC3)cc2c1=O,14*,-3,-13,.,.,-2,-2,-1
COc1cc2c(cc1OC)/C(=C/c1ccc(Br)cc1)C(=O)OC2,149*,-7,-4,-16,21,16,-2,-4
Cc1cccc(C)c1N(Cc1ccccc1F)S(C)(=O)=O,33*,-5,5,3,14,.,-2,-2
Cc1csc2c(N3CCN(C(=O)Nc4ccc(Cl)c(Cl)c4)CC3)ncnc12,-3,.,7,-3,24,.,.,.
Cc1nn(Cc2ccc(Cl)c(Cl)c2)c(C)c1NC(=O)c1cc(-c2ccc3c(c2)OCO3)on1,22*,-2,11,41,.,5,-2,-2
